Experimental findings from ChEMBL document CHEMBL1155279, “1,5-Diaryl-2-ethyl pyrrole derivatives as antimycobacterial agents: design, synthesis, and microbiological evaluation” (Eur J Med Chem, 2009) are described below.

One may read the MIC as the least concentration at which growth counts as inhibited. Higher therefore signals a need for much substance.

In brackets after ≈: the same amount, converted by molar mass.

The test system of the assay is Mycobacterium tuberculosis. The assay can be described thus: Antimycobacterial activity against rifampicin-resistant Mycobacterium tuberculosis ATCC 35838 by twofold agar dilution method. Format: functional. Summed up:
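Twofold agar dilution in Middlebrook 7H11 agar with 10% OADC (oleic acid, albumin, dextrose). Compounds dissolved in DMSO at 5 mg/mL (one in ethanol at 6 mg/mL), stock, stored cold. MIC determined for each strain. Strains: M. tuberculosis CIP 103471, H37Rv ATCC 27294, rifampicin-resistant ATCC 35838, M. avium CIP 103317.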
For orientation: In agar dilution the substance is mixed into plates at graded concentrations.
Regarding `CCc1c(CN2CCSCC2)cc(-c2ccccc2F)n1-c1ccccc1F`, it took 8 µg/mL (≈ 20.1 µM) to inhibit growth (MIC). Turning to `CCc1c(CN2CCSCC2)cc(-c2ccc(F)cc2)n1-c1ccccc1`, the MIC came out at 1 µg/mL (≈ 2.63 µM). For the compound `CCc1c(CN2CCSCC2)cc(-c2ccccc2)n1-c1ccc(F)cc1`, the MIC came to 4 µg/mL (≈ 10.5 µM). Compound `CCc1c(CN2CCN(C)CC2)cc(-c2ccc(Cl)cc2)n1-c1ccc(Cl)cc1` gave a minimal inhibitory concentration (MIC) of 4 µg/mL (≈ 9.34 µM). In the case of `CCc1c(CN2CCSCC2)cc(-c2ccc(C)cc2)n1-c1ccc(F)cc1`, the MIC is 0.25 µg/mL (≈ 0.634 µM). For the compound `CO[C@H]1/C=C/O[C@@]2(C)Oc3c(C)c(O)c4c(O)c(c(/C=N/N5CCN(C)CC5)c(O)c4c3C2=O)NC(=O)/C(C)=C\C=C\[C@H](C)[C@H](O)[C@@H](C)[C@@H](O)[C@@H](C)[C@H](OC(C)=O)[C@@H]1C` [RIFAMPIN], the minimum inhibitory concentration (MIC) was above 100 µg/mL. `CN[C@@H]1[C@H](O[C@H]2[C@H](O[C@H]3[C@H](O)[C@@H](O)[C@H](N=C(N)N)[C@@H](O)[C@@H]3N=C(N)N)O[C@@H](C)[C@]2(O)C=O)O[C@@H](CO)[C@H](O)[C@H]1O` [STREPTOMYCIN] had an MIC of 0.5 µg/mL (≈ 0.86 µM). For the compound `CCc1c(CN2CCSCC2)cc(-c2ccccc2)n1-c1ccccc1`, the MIC turned out to be 4 µg/mL (≈ 11 µM).

As to `CCc1c(CN2CCSCC2)cc(-c2ccc(F)cc2)n1-c1ccccc1F`, the lowest concentration to inhibit growth (MIC) was 2 µg/mL (≈ 5.02 µM).
